In ChEMBL document CHEMBL1140385, “Synthesis and antibacterial activity of 3-substituted-6-(3-ethyl-4-methylanilino)uracils” (J Med Chem, 2005):
≈ marks a conversion by molar mass, not a printed value.

Columns and labels:
Staphylococcus aureus [1] = test: Serum effect on MIC against Staphylococcus aureus (Smith) as ratio of MIC value in presence and absence of 50% fetal calf serum; format: functional
Method in brief: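 Broth microdilution MIC was repeated with 50% fetal calf serum added to the growth medium (LB for S. aureus, brain-heart infusion broth for E. faecalis). The inoculum was (3-7) × 10^5 CFU/mL in 1% DMSO, incubated at 37 °C for 16-24 h, and read by OD600. The serum effect is the MIC with serum relative to the MIC without serum.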

Enterococcus faecium [2] = test: In vitro minimum inhibitory concentration against Enterococcus fecium upon incubation at 37 degree C for 16 to 24 hr by dissolving in DMSO (1%); format: functional
Method in brief: (§1)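 Broth microdilution (modified NCCLS M7-A4). Enterococci grown to log phase in brain-heart infusion broth, seeded at (3-7) × 10⁵ CFU/mL. Compounds 2-fold diluted from DMSO stocks, 20 to 1.25 µg/mL, final 1% DMSO, in duplicate. Incubated 37 °C, 16-24 h, with shaking. OD600 read.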

Enterococcus faecium [3] = test: In vitro minimum inhibitory concentration against Vancomycin resistant Enterococci faecium upon incubation at 37 degree C for 16 to 24 hr by dissolving in DMSO (1%); format: functional; method in brief: as §1
Staphylococcus aureus [4] = test: In vitro minimum inhibitory concentration against Staphylococcus aureus (Smith) upon incubation at 37 degree C for 16 to 24 hr by dissolving in DMSO (1%); format: functional
Staphylococcus aureus [5] = test: In vitro minimum inhibitory concentration against Methicillin-resistant Staphylococcus aureus upon incubation at 37 degree C for 16 to 24 hr by dissolving in DMSO (1%); format: functional
Method in brief: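 Broth microdilution (modified NCCLS M7-A4). Staphylococci grown to log phase in Luria broth, seeded at (3-7) × 10⁵ CFU/mL. Compounds 2-fold diluted from DMSO stocks, 20 to 1.25 µg/mL, final 1% DMSO, in duplicate. Incubated 37 °C, 16-24 h, with shaking. OD600 read.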

Enterococcus faecalis = test: In vitro minimum inhibitory concentration against Enterococcus faecalis upon incubation at 37 degree C for 16 to 24 hr by dissolving in DMSO (1%); format: functional
Method in brief: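 Log-phase E. faecalis was grown in brain-heart infusion broth and seeded at (3-7) × 10^5 CFU/mL. Duplicate 2-fold dilutions ran from 20 to 1.25 µg/mL, final 1% DMSO. After 16-24 h at 37 °C with shaking, OD600 was read.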

Staphylococcus aureus [6] = test: In vitro minimum inhibitory concentration against Staphylococcus aureus upon incubation at 37 degree C for 16 to 24 hr by dissolving in DMSO (1%); format: functional
Bacillus subtilis = test: In vitro minimum inhibitory concentration against Bacillus subtilis upon incubation at 37 degree C for 16 to 24 h; format: functional
[7] = molecular target: DNA polymerase III PolC-type (Bacillus subtilis (strain 168), UniProt P13267); test: Inhibitory concentration against Bacillus subtilis DNA polymerase IIIC using [3H]dTMP 250 pM (30 degree C for 10 min)
Method in brief: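 Homogeneous recombinant B. subtilis pol IIIC, 0.025-0.06 units, acted on activated calf thymus DNA with Mg2+, DTT, glycerol, dATP, dCTP, dTTP and [3H]dTTP, without dGTP. Compounds were serially diluted from DMSO. Reactions ran 10 min at 30 °C, were stopped with TCA-pyrophosphate, and the filter-collected precipitate was scintillation counted. Apparent Ki was read directly from this truncated assay; average standard deviation ±44%.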

DNA polymerase III PolC-type, sequence (P13267 whole entry, the tested form may be a part): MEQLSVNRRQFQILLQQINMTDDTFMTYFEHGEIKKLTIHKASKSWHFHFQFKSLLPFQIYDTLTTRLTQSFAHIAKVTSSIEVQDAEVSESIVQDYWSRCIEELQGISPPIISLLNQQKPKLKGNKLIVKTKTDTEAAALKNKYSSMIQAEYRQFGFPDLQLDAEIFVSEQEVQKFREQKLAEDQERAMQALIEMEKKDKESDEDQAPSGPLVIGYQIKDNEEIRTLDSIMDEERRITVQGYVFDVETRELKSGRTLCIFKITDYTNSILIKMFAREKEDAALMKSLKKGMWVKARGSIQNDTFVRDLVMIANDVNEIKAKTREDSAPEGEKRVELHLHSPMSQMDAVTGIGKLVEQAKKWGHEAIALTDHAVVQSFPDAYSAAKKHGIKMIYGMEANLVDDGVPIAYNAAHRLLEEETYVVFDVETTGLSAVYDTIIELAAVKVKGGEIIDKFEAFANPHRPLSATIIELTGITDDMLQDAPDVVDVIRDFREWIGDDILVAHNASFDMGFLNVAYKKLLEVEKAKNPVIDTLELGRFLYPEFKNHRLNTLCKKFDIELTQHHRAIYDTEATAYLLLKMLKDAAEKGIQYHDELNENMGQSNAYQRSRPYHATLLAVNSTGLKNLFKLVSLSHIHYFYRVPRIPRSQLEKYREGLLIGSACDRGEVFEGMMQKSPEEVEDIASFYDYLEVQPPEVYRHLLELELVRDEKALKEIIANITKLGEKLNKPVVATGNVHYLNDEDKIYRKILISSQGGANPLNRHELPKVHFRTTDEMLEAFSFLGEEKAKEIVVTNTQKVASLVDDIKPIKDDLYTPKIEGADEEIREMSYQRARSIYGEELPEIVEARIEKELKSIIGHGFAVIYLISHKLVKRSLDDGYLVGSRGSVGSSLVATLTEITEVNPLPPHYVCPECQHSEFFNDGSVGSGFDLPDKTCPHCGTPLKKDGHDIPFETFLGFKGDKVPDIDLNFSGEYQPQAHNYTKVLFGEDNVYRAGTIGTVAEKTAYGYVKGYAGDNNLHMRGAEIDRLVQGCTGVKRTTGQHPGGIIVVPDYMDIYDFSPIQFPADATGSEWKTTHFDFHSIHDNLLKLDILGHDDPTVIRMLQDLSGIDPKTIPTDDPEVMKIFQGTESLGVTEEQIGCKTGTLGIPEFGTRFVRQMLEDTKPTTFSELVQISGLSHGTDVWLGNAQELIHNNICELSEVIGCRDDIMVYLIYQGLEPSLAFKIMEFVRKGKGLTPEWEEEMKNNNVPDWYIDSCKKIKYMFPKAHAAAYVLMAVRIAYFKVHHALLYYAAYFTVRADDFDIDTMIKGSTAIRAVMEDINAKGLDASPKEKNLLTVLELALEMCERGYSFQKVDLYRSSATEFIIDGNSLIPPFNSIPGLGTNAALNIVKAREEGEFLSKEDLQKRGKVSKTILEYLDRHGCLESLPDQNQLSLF

Compound	MIC+/MIC- (Staphylococcus aureus [1])	MIC (Enterococcus faecium [2]) [µg/mL]	MIC (Enterococcus faecium [3]) [µg/mL]	MIC (Staphylococcus aureus [4]) [µg/mL]	MIC (Staphylococcus aureus [5]) [µg/mL]	MIC (Enterococcus faecalis) [µg/mL]	MIC (Staphylococcus aureus [6]) [µg/mL]	MIC (Bacillus subtilis) [µg/mL]	Ki [7] [nM]
CCc1cc(Nc2cc(=O)n(CCCCCCCCO)c(=O)[nH]2)ccc1C	21.3	2.5 (≈ 6.69 µM)	2.5 (≈ 6.69 µM)						
CCc1cc(Nc2cc(=O)n(CCCC(O)CO)c(=O)[nH]2)ccc1C (stereo not given)		20 (≈ 57.6 µM)	10 (≈ 28.8 µM)	20 (≈ 57.6 µM)	> 20	20 (≈ 57.6 µM)			
CCOC(=O)CCCn1c(=O)cc(Nc2ccc(C)c(CC)c2)[nH]c1=O	10		5 (≈ 13.9 µM)		5 (≈ 13.9 µM)	5 (≈ 13.9 µM)			
CCOC(=O)CCCCn1c(=O)cc(Nc2ccc(C)c(CC)c2)[nH]c1=O	>12.2	< 1.25	2.5 (≈ 6.69 µM)		> 20	5 (≈ 13.4 µM)			
CCc1cc(Nc2cc(=O)n(CCCCN)c(=O)[nH]2)ccc1C.Cl		> 20		10	> 20	> 20	20	20	
CCc1cc(Nc2cc(=O)n(CCCCCN3CC=C(c4ccc(F)cc4)CC3)c(=O)[nH]2)ccc1C		7.5 (≈ 15.3 µM)	5 (≈ 10.2 µM)	7.5 (≈ 15.3 µM)	7.5 (≈ 15.3 µM)	7.5 (≈ 15.3 µM)	10 (≈ 20.4 µM)		
CCc1cc(Nc2cc(=O)n(CCCCNC(=O)CCl)c(=O)[nH]2)ccc1C		10 (≈ 25.5 µM)	5 (≈ 12.7 µM)	5 (≈ 12.7 µM)	10 (≈ 25.5 µM)	5 (≈ 12.7 µM)			
CCc1cc(Nc2cc(=O)n(CCOCCOCCO)c(=O)[nH]2)ccc1C		10 (≈ 26.5 µM)	5 (≈ 13.2 µM)	10 (≈ 26.5 µM)	> 20	10 (≈ 26.5 µM)			
CCc1cc(Nc2cc(=O)n(CC(C)=O)c(=O)[nH]2)ccc1C		10 (≈ 33.2 µM)	20 (≈ 66.4 µM)	10 (≈ 33.2 µM)	10 (≈ 33.2 µM)	20 (≈ 66.4 µM)			
O=C(O)c1cn(C2CC2)c2cc(N3CCNCC3)c(F)cc2c1=O [CIPROFLOXACIN]		5 (≈ 15.1 µM)	20 (≈ 60.4 µM)	0.078 (≈ 0.235 µM)	> 20		0.156 (≈ 0.471 µM)	0.078 (≈ 0.235 µM)	
CCc1cc(Nc2cc(=O)n(CCO)c(=O)[nH]2)ccc1C		5 (≈ 17.3 µM)	5 (≈ 17.3 µM)	5 (≈ 17.3 µM)	10 (≈ 34.6 µM)	10 (≈ 34.6 µM)	5 (≈ 17.3 µM)	< 1.25	
CCc1cc(Nc2cc(=O)n(C/C=C/CO)c(=O)[nH]2)ccc1C	4.8	2.5 (≈ 7.93 µM)	2.5 (≈ 7.93 µM)	5 (≈ 15.9 µM)	5 (≈ 15.9 µM)	5 (≈ 15.9 µM)	10 (≈ 31.7 µM)	1.25 (≈ 3.96 µM)	
CCc1cc(Nc2cc(=O)n(CCCCC#N)c(=O)[nH]2)ccc1C	6	5 (≈ 15.3 µM)	5 (≈ 15.3 µM)		5 (≈ 15.3 µM)	2.5 (≈ 7.66 µM)	5 (≈ 15.3 µM)		
CCc1cc(Nc2cc(=O)n(CCCCOC)c(=O)[nH]2)ccc1C	7.4	2.5 (≈ 7.54 µM)	2.5 (≈ 7.54 µM)	5 (≈ 15.1 µM)	5 (≈ 15.1 µM)	5 (≈ 15.1 µM)	5 (≈ 15.1 µM)	< 1.25	
CCc1cc(Nc2cc(=O)n(CCCCCCCCCCO)c(=O)[nH]2)ccc1C		> 20		> 20		> 20	> 20	< 1.25	51
CCc1cc(Nc2cc(=O)n(CCCCN(CCO)CCO)c(=O)[nH]2)ccc1C		> 20		> 20		> 20	> 20	> 20	21
CCc1cc(Nc2cc(=O)n(CCCCOC(C)=O)c(=O)[nH]2)ccc1C		5 (≈ 13.9 µM)	5 (≈ 13.9 µM)		5 (≈ 13.9 µM)	5 (≈ 13.9 µM)			
CCc1cc(Nc2cc(=O)n(CCCCOC(=O)N3CCOCC3)c(=O)[nH]2)ccc1C		5 (≈ 11.6 µM)	5 (≈ 11.6 µM)	5 (≈ 11.6 µM)	10 (≈ 23.2 µM)	5 (≈ 11.6 µM)			
CCc1cc(Nc2cc(=O)n(CCCCNS(=O)(=O)c3cccs3)c(=O)[nH]2)ccc1C	13.7	2.5 (≈ 5.4 µM)	5 (≈ 10.8 µM)			5 (≈ 10.8 µM)	> 20		
CCc1cc(Nc2cc(=O)n(CCCCNC(=O)C3CC3)c(=O)[nH]2)ccc1C	14.9		5 (≈ 13 µM)	5 (≈ 13 µM)	20 (≈ 52 µM)	5 (≈ 13 µM)			
CCc1cc(Nc2cc(=O)n(CCCC(=O)O)c(=O)[nH]2)ccc1C		20 (≈ 60.4 µM)	20 (≈ 60.4 µM)		> 20	> 20	20 (≈ 60.4 µM)		
CCc1cc(Nc2cc(=O)n(CCCCCN3CCc4c([nH]c5ccc(OC)cc45)C3)c(=O)[nH]2)ccc1C		20 (≈ 38.8 µM)	5 (≈ 9.7 µM)	10 (≈ 19.4 µM)	10 (≈ 19.4 µM)	> 20			
CCc1cc(Nc2cc(=O)n(CC#CCO)c(=O)[nH]2)ccc1C		10 (≈ 31.9 µM)	10 (≈ 31.9 µM)		10 (≈ 31.9 µM)	10 (≈ 31.9 µM)	10 (≈ 31.9 µM)		
CCc1cc(Nc2cc(=O)n(CCN3CCN(C(=O)c4ccccc4)CC3)c(=O)[nH]2)ccc1C		5 (≈ 10.8 µM)	5 (≈ 10.8 µM)	10 (≈ 21.7 µM)	10 (≈ 21.7 µM)	10 (≈ 21.7 µM)			
CCc1cc(Nc2cc(=O)n(CCCCCCO)c(=O)[nH]2)ccc1C	8.7	5 (≈ 14.5 µM)			5 (≈ 14.5 µM)	2.5 (≈ 7.24 µM)	5 (≈ 14.5 µM)		
CCc1cc(Nc2cc(=O)n(CCCC(C)=O)c(=O)[nH]2)ccc1C		5 (≈ 15.2 µM)	2.5 (≈ 7.59 µM)	2.5 (≈ 7.59 µM)	5 (≈ 15.2 µM)	5 (≈ 15.2 µM)			
